Measurements as given in ChEMBL document CHEMBL3797045, “Routes of Synthesis of Carbapenems for Optimizing Both the Inactivation of L,D-Transpeptidase LdtMt1 of Mycobacterium tuberculosis and the Stability toward Hydrolysis by β-Lactamase BlaC” (J Med Chem, 2016).

Columns and labels:
[1] = test system: Mycobacterium tuberculosis; assay: Activity at Mycobacterium tuberculosis beta lactamase BlaC expressed in Escherichia coli by spectrophotometric method
Outline: (§1)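 BlaC produced in E. coli, purified by Ni-NTA affinity and size-exclusion chromatography. Carbapenem hydrolysis followed spectrophotometrically in 100 mM MES buffer, pH 6.4, at 20 °C. Direct determination of kcat and Km for substrates with Km above 10 μM. For the other compounds, kcat and Km were obtained by competition against the reporter substrate nitrocefin.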

[2] = test system: Mycobacterium tuberculosis; assay: Inhibition of Mycobacterium tuberculosis LdtMt1 expressed in Escherichia coli assessed as efficiency of acylation reaction by measuring ratio of K2 to Kapp by stopped-flow spectrofluorimetric method
Outline: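 His-tagged LdtMt1 expressed in E. coli and purified by Ni2+-NTA affinity, then by size-exclusion chromatography in 100 mM sodium phosphate pH 6.4 with 300 mM NaCl. Inactivation kinetics measured by stopped-flow spectrofluorimetry in 100 mM sodium phosphate, pH 6.0, at 10 °C. k1, k2 and k2/Kapp were calculated from the fluorescence kinetics.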

[3] = test system: Mycobacterium tuberculosis; assay: Activity at Mycobacterium tuberculosis beta lactamase BlaC expressed in Escherichia coli assessed as ratio of Kcat to Km by spectrophotometric method; outline: as §1

SMILES | Km [1] | Ratio [2] | kcat/Km [3]
C[C@@H](O)[C@H]1C(=O)N2C(C(=O)O)=C(SCCN)[C@H](C)[C@H]12 | 3.5 µM | 3600 M⁻¹ s⁻¹ | 320 M⁻¹ s⁻¹
CC(c1ccc(C(=O)O)cc1)n1cc(CCSC2=C(C(=O)O)N3C(=O)[C@H]([C@@H](C)O)[C@H]3[C@H]2C)nn1 (some centres not stated) | 47 µM | 29000 M⁻¹ s⁻¹ | 3200 M⁻¹ s⁻¹
CCSC1=C(C(=O)O)N2C(=O)[C@H]([C@@H](C)O)[C@H]2[C@H]1C | 11 µM | 10800 M⁻¹ s⁻¹ | 3700 M⁻¹ s⁻¹
C[C@@H](O)[C@H]1C(=O)N2C(C(=O)O)=C(SCCc3cn(-c4ccccc4)nn3)[C@H](C)[C@H]12 | 0.31 µM | 26000 M⁻¹ s⁻¹ | 2100 M⁻¹ s⁻¹
C[C@@H](O)[C@H]1C(=O)N2C(C(=O)O)=C(SCCc3cn(-c4ccccc4C(=O)O)nn3)[C@H](C)[C@H]12 | 3.3 µM | 26000 M⁻¹ s⁻¹ | 300 M⁻¹ s⁻¹
C[C@@H](O)[C@H]1C(=O)N2C(C(=O)O)=C(SCCc3cn(-c4cccc(C(=O)O)c4)nn3)[C@H](C)[C@H]12 | 19 µM | 36000 M⁻¹ s⁻¹ | 13000 M⁻¹ s⁻¹
C[C@@H](O)[C@H]1C(=O)N2C(C(=O)O)=C(SCCc3cn(CCCCC(=O)O)nn3)[C@H](C)[C@H]12 | 56 µM | 9600 M⁻¹ s⁻¹ | 5700 M⁻¹ s⁻¹
C[C@@H](O)[C@H]1C(=O)N2C(C(=O)O)=C(S[C@@H]3CN[C@H](C(=O)Nc4cccc(C(=O)O)c4)C3)[C@H](C)[C@H]12 | 4.8 µM | 23000 M⁻¹ s⁻¹ | 330 M⁻¹ s⁻¹
CCSC1=C(C(=O)O)N2C(=O)[C@H]([C@@H](C)OC(=O)c3ccccc3)[C@H]2[C@H]1C | 1.2 µM | 3800 M⁻¹ s⁻¹ | 1500 M⁻¹ s⁻¹
C[C@@H](O)[C@H]1C(=O)N2C(C(=O)O)=C(SCCc3ccccc3)[C@H](C)[C@H]12 | 1.5 µM | 39000 M⁻¹ s⁻¹ | 360 M⁻¹ s⁻¹
C[C@@H](O)[C@H]1C(=O)N2C(C(=O)O)=C(S[C@@H]3CN[C@H](C(=O)N(C)C)C3)[C@H](C)[C@H]12 | 0.92 µM | 1300 M⁻¹ s⁻¹ | 1000 M⁻¹ s⁻¹
CCSC1=C(C(=O)O)N2C(=O)[C@H]([C@@H](C)OC(=O)c3c(F)c(F)c(F)c(F)c3F)[C@H]2[C@H]1C | 1.4 µM | 25000 M⁻¹ s⁻¹ | 840 M⁻¹ s⁻¹
C[C@@H](O)[C@H]1C(=O)N2C(C(=O)O)=C(SCCc3cn(CCc4c[nH]c5ccccc45)nn3)[C@H](C)[C@H]12 | 0.17 µM | 28000 M⁻¹ s⁻¹ | 2000 M⁻¹ s⁻¹
C[C@@H](O)[C@H]1C(=O)N2C(C(=O)O)=C(S[C@@H]3CN[C@H](CNS(N)(=O)=O)C3)[C@H](C)[C@H]12 | 0.46 µM | 1500 M⁻¹ s⁻¹ | 1500 M⁻¹ s⁻¹
